Measured values from ChEMBL document CHEMBL1128321, “Piperazinylalkyl heterocycles as potential antipsychotic agents” (J Med Chem, 1995).
pKi: −log10 of the molar value.

Assays:
[1] = molecular target: T1, 5-hydroxytryptamine receptor 1A (Rattus norvegicus, UniProt P19327); test: Binding affinity was determined against 5-hydroxytryptamine 1A receptor using […]
T1 sequence (P19327 whole entry): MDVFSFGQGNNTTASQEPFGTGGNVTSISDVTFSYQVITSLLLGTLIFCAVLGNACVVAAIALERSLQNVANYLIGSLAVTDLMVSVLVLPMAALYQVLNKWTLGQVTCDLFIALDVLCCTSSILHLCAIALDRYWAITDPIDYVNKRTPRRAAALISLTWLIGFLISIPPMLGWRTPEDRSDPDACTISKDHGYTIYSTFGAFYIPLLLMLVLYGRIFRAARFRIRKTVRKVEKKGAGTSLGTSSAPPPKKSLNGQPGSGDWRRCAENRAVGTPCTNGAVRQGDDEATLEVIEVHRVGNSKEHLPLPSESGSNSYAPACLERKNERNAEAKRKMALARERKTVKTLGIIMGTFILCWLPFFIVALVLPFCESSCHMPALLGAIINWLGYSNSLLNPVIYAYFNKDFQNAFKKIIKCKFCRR

Rattus norvegicus [2] = test: Conditioned avoidance response activity was determined by the ability to block the conditioned avoidance of a foot shock at 5 mg/kg(ip); assay type: functional
Procedure, shortened: (§1)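 Male Fischer 344 rats (300–500 g) trained on a discrete-trial single-lever task, pressing the lever to avoid an impending shock; block of responding read at time of peak effect. Escape loss = percent of animals failing to escape the shock; >20% escape loss with CAR inhibition taken as potential for sedation.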

Rattus norvegicus [3] = test: Percentage of animals failing to escape shock was measured, affording a rough index for nonspecific sedation at 5 mg/kg(ip)
[4] = Stability half-life at pH-2; assay type: physicochemical
Procedure, shortened: (§2)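 Half-life measured in solution at pH 2, about 3 × 10⁻³ M compound in citric acid–phosphate buffer at 22 °C.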

[5] = Stability half-life at pH-2; stable; assay type: physicochemical; procedure, shortened: as §2
Rattus norvegicus [6] = test: Conditioned avoidance response activity was determined by the ability to block the conditioned avoidance of a foot shock at 15 mg/kg(ip); assay type: functional; procedure, shortened: as §1

| SMILES | pKi [1] | inhibition in vivo at 5 mg/kg (Rattus norvegicus [2]) | Esc loss (Rattus norvegicus [3]) | half-life [4] | T1/2 [5] | inhibition in vivo at 15 mg/kg (Rattus norvegicus [6]) |
| --- | --- | --- | --- | --- | --- | --- |
| COc1ccccc1N1CCN(Cc2ccc(CN(C(C)=O)C(C)C)n2C)CC1.O=C(O)CCC(=O)O | 7.80 | 8% | 0% | – | – | – |
| COc1ccccc1N1CCN(Cc2ccc(CN(C)S(C)(=O)=O)n2C)CC1.O=C(O)CCC(=O)O | 7.96 | 23% | 4% | 172 min | – | – |
| COc1ccccc1N1CCN(CCc2ccc(C(=O)C(=O)N3CCCCC3)n2C)CC1.O=C(O)CCC(=O)O | 7.60 | 45% | 26% | – | – | – |
| COc1ccccc1N1CCN(Cc2ccc(CNC(C)=O)n2C)CC1.O=C(O)CCC(=O)O | – | 14% | 3% | – | – | – |
| CNC(=O)c1ccc(CN2CCN(c3ccccc3OC(C)C)CC2)n1C.O=C(O)CCC(=O)O | 7.24 | 15% | 0% | 4340 min | – | – |
| CC(C)NC(=O)c1ccc(CN2CCN(c3ccccc3OC(C)C)CC2)n1C.O=C(O)CCC(=O)O | 7.32 | 1% | 0% | 22900 min | – | – |
| CNC(=O)c1ccc(CN2CCN(c3ccccc3OC)CC2)n1C.O=C(O)CCC(=O)O | 6.61 | 22% | 0% | – | Stable | – |
| CC(C)Oc1ccccc1N1CCN(CCc2ccc(C(=O)C(=O)N3CCCCCC3)n2C)CC1.O=C(O)CCC(=O)O | 7.92 | 1% | 0% | – | Stable | – |
| CC(C)Oc1ccccc1N1CCN(CCc2ccc(C(=O)C(=O)N3CCCCC3)n2C)CC1.O=C(O)CCC(=O)O | 8.64 | 16% | 1% | – | Stable | – |
| COc1ccccc1N1CCN(Cc2ccc(CN(Cc3ccccc3)C(=O)c3ccccc3)n2C)CC1.O=C(O)CCC(=O)O | – | 8% | 0% | – | – | – |
| CC(C)Oc1ccccc1N1CCN(Cc2ccc(CN3CCCCCC3=O)o2)CC1.O=C(O)CCC(=O)O | 7.29 | – | 1% | 629 min | – | 83% |
| COc1ccccc1N1CCN(CCc2ccc(CN3CCCCC3=O)n2C)CC1.O=C(O)CCC(=O)O | 8.85 | 23% | 4% | – | Stable | – |
| COc1ccccc1N1CCN(Cc2ccc(CN(C)S(=O)(=O)C(C)C)n2C)CC1.O=C(O)CCC(=O)O | 7.41 | 6% | 0% | 130 min | – | – |
| CCCCS(=O)(=O)N(C)Cc1ccc(CN2CCN(c3ccccc3OC(C)C)CC2)n1C.O=C(O)CCC(=O)O | 7.74 | 2% | 0% | 150 min | – | – |
| CC(C)Oc1ccccc1N1CCN(Cc2ccc(CN(C)S(C)(=O)=O)n2C)CC1.O=C(O)CCC(=O)O | – | 8% | 0% | 222 min | – | – |
| CC(C)Oc1ccccc1N1CCN(CCc2ccc(CN3CCCCC3=O)n2C)CC1.O=C(O)CCC(=O)O | 8.82 | 82% | 19% | – | Stable | – |
| COc1ccccc1N1CCN(Cc2ccc(CN(Cc3ccccc3)C(C)=O)n2C)CC1.O=C(O)CCC(=O)O | – | 3% | 0% | – | – | – |
| CC(C)Oc1ccccc1N1CCN(Cc2ccc(CN(C(=O)C(C)C)C(C)C)n2C)CC1.O=C(O)CCC(=O)O | 8.72 | 0% | 0% | – | – | – |
| CCCCC(=O)N(C)Cc1ccc(CN2CCN(c3ccccc3OC)CC2)n1C.O=C(O)CCC(=O)O | 8.35 | 2% | 1% | – | – | – |
| CCCCC(=O)N(C)Cc1ccc(CN2CCN(c3ccccc3OC(C)C)CC2)n1C.O=C(O)CCC(=O)O | 9.60 | 4% | 0% | – | – | – |
| COc1ccccc1N1CCN(Cc2ccc(CN(C)C(C)=O)n2C)CC1.O=C(O)CCC(=O)O | 7.41 | 52% | 2% | – | – | – |
| CC(C)Oc1ccccc1N1CCN(Cc2ccc(CN(C)S(=O)(=O)C(C)C)n2C)CC1.O=C(O)CCC(=O)O | 8.24 | – | 0% | – | – | 0% |
| CC(C)Oc1ccccc1N1CCN(Cc2ccc(CN(C)C(=O)C(C)C)n2C)CC1.O=C(O)CCC(=O)O | 9.08 | 3% | 0% | 64 min | – | – |
| CCCCS(=O)(=O)N(C)Cc1ccc(CN2CCN(c3ccccc3OC)CC2)n1C.O=C(O)CCC(=O)O | 8.15 | 7% | 1% | 222 min | – | – |
| COc1ccccc1N1CCN(Cc2ccc(CN3CCCCC3=O)o2)CC1.O=C(O)CCC(=O)O | 7.42 | – | 0% | – | – | 10% |

| SMILES | pKi [1] | inhibition in vivo at 5 mg/kg (Rattus norvegicus [2]) | Esc loss (Rattus norvegicus [3]) | half-life [4] | T1/2 [5] | inhibition in vivo at 15 mg/kg (Rattus norvegicus [6]) |
| --- | --- | --- | --- | --- | --- | --- |
| CC(C)Oc1ccccc1N1CCN(Cc2ccc(C(=O)N3CCCCC3)s2)CC1.O=C(O)CCC(=O)O | 8.38 | 56% | 18% | – | – | – |
| CC(C)Oc1ccccc1N1CCN(Cc2ccc(CN3CCCCC3=O)o2)CC1.O=C(O)CCC(=O)O | 7.68 | 46% | 0% | – | Stable | – |
| CC(C)Oc1ccccc1N1CCN(CCc2ccc(C(=O)C(=O)N3CCOCC3)n2C)CC1.O=C(O)CCC(=O)O | 8.03 | 2% | 0% | 5100 min | – | – |
| CC(C)Oc1ccccc1N1CCN(Cc2ccc(CN(C(=O)C3CCCCC3)C(C)C)n2C)CC1.O=C(O)CCC(=O)O | 8.33 | 13% | 0% | – | – | – |
| COc1ccccc1N1CCN(Cc2ccc(CN(C(=O)C3CCCCC3)C(C)C)n2C)CC1.O=C(O)CCC(=O)O | 7.96 | 36% | 26% | – | – | – |
| CC(=O)N(C)Cc1ccc(CN2CCN(c3ccccc3OC(C)C)CC2)n1C.O=C(O)CCC(=O)O | 7.92 | 63% | 2% | 70 min | – | – |
| COc1ccccc1N1CCN(Cc2ccc(CN3CCCCCC3=O)o2)CC1.O=C(O)CCC(=O)O | 7.57 | – | 11% | – | – | 93% |
| O=C(O)CCC(=O)O.O=C1CCCCN1Cc1ccc(CN2CCN(c3cccc4ccoc34)CC2)s1 | 10.15 | 63% | 5% | – | – | – |
| CC(C)Oc1ccccc1N1CCN(CC2CC(CN3CCCCC3=O)=NO2)CC1 (stereo unspecified) | 8.00 | 69% | 20% | – | – | – |
| CCCN(Cc1ccc(CN2CCN(c3ccccc3OC)CC2)n1C)S(=O)(=O)c1ccccc1 | – | – | 0% | – | – | 0% |
| COc1ccccc1N1CCN(Cc2ccc(CN3C(=O)c4ccccc4C3=O)o2)CC1 | 8.72 | – | 0% | – | – | 3% |
| CC(C)Oc1ccccc1N1CCN(CC2CC(CO)=NO2)CC1 (stereo unspecified) | 6.92 | 96% | 26% | 3650 min | – | – |
| CC(C)Oc1ccccc1N1CCN(Cc2cc(CO)no2)CC1 | – | 29% | 1% | 3460 min | – | – |
| COc1ccccc1N1CCN(Cc2ccc(CN(C(C)C)S(C)(=O)=O)n2C)CC1 | – | 1% | 0% | – | – | – |
| CC(C)Oc1ccccc1N1CCN(Cc2ccc(C(=O)N3CCCCCC3)s2)CC1.Cl | 8.49 | 8% | 3% | – | – | – |
| CC(C)Oc1ccccc1N1CCN(Cc2cc(CN3CCCCC3=O)no2)CC1.Cl | 7.03 | 0% | 0% | 1100 min | – | – |
| COc1ccccc1N1CCN(Cc2ccc(CCN3CCCCC3=O)n2C)CC1.Cl | – | 75% | 9% | < 7 min | – | – |
| CC(C)Oc1ccccc1N1CCN(Cc2cc(C(=O)N3CCCCC3)cs2)CC1.Cl | 8.60 | 72% | 34% | – | – | – |
| CC(C)Oc1ccccc1N1CCN(Cc2ccc(CCN3CCCCC3=O)n2C)CC1.Cl | – | 77% | 27% | < 13 min | – | – |
| CC(C)Oc1ccccc1N1CCN(Cc2ccc(C(=O)N3CCCCC3)n2C)CC1.Cl | – | – | 5% | – | – | 56% |
| Cl.O=C(c1ccc(CN2CCN(c3cccc4ccoc34)CC2)s1)N1CCCCC1 | 9.20 | 3% | 0% | – | – | – |
| CC(C)Oc1ccccc1N1CCN(Cc2cc(C(=O)N3CCCCCC3)cs2)CC1.Cl | 9.39 | 45% | 4% | – | – | – |
| CC(C)Oc1ccccc1N1CCN(Cc2ccc(CN3CCCCC3=O)s2)CC1.Cl | 8.51 | 58% | 3% | – | – | – |
| CC(C)Oc1ccccc1N1CCN(Cc2cccc(CN3CCCCC3=O)n2)CC1.Cl | 6.08 | 85% | 15% | 4220 min | – | – |
| CC(C)Oc1ccccc1N1CCN(Cc2cccc(C(=O)N3CCCCC3)c2)CC1 [MAZAPERTINE] | – | 98% | – | – | – | – |
